Results collected from several papers.
Protocols differ between the studies behind these lines.
Target: 3-phosphoinositide-dependent protein kinase 1 (PDPK1, Homo sapiens, UniProt O15530)
Residues used in one study (O15530 1-556): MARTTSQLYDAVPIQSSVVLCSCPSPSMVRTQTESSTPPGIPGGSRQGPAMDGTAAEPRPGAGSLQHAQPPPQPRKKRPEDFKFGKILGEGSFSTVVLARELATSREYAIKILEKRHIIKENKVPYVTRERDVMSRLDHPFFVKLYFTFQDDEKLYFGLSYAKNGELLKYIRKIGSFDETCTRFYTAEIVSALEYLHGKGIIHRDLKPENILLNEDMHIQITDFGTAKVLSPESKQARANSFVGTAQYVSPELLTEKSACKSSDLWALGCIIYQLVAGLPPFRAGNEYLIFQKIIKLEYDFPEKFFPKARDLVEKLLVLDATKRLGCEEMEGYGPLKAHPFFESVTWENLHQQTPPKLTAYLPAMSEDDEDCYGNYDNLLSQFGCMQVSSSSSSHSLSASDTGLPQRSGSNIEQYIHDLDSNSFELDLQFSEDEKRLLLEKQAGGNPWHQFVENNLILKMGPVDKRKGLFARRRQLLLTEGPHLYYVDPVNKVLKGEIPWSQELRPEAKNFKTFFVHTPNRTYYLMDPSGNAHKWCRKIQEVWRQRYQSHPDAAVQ

Structure (SMILES) | assay | setting | endpoint | result
Nc1ncc(-c2nc(N3CCOCC3)nc(N3CCOCC3)n2)c(C(F)F)n1 | binding, competition with immobilised ligand | 10 µM | remaining binding | 83%
CC(C)(C)c1cc(C=C(C#N)C#N)cc(Br)c1O | enzyme activity, inhibitor | 0.5 µM | remaining activity | 102%
COc1ncccc1-c1cnn2ccc(N3CCN(C(=O)OC(C)C)CC3)nc12 | binding, competition with immobilised ligand | 1 µM | remaining binding | 82%
Cn1cncc1[C@@](O)(COc1ccc(C#N)cc1-c1ccc(OC(F)(F)F)cc1)c1ccc(C#N)cc1 | cell-free assay, competition with immobilised ligand | 1 µM | remaining binding | 96%
C#Cc1n[nH]c2c(-c3cn([C@@H](C)c4ccccc4)c(=O)[nH]c3=O)cc(F)cc12 | enzyme activity, inhibitor | 0.1 µM | inhibition | 4%
Cn1cc(-c2cc(F)cc(N3CCn4c(cc5c4CCCC5)C3=O)c2CO)cc(Nc2ccc(N3CCN(C4COC4)CC3)cn2)c1=O | enzyme activity, inhibitor | 0.1 µM | inhibition | 1%
Cc1nn(C)cc1-c1nc2c(N3CCN(Cc4ccc(Cl)cc4)CC3)c(Cl)cnc2[nH]1 | binding, competition with immobilised ligand | 1 µM | remaining binding | 100%
C#Cc1n[nH]c2c(-c3cn([C@@H](C)c4ccccn4)c(=O)[nH]c3=O)cc(F)cc12 | enzyme activity, inhibitor | 0.1 µM | inhibition | 4.7%
O=c1[nH]c2ccccc2n1C1CCN(Cc2ccc(-c3[nH]c4cc5ncnc5cc4nc3-c3ccccc3)cc2)CC1 | cell-free assay | 0.5 µM | remaining signal | 107%
